Data from ChEMBL document CHEMBL4177540, “Corymbulosins D-H, 2-Hydroxy- and 2-Oxo-clerodane Diterpenes from the Bark of Laetia corymbulosa” (J Nat Prod, 2017).

Experiments:
Assay type in all cases: functional, cell-based
KB = experiment: Antiproliferative activity against human KB cells incubated for 72 hrs by SRB assay
MCF7 = experiment: Antiproliferative activity against human MCF7 cells incubated for 72 hrs by SRB assay; details: MCF7, 72 h
Method in brief: (§1)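 Cells in RPMI-1640 with 2 mM L-glutamine, 25 mM HEPES, 10% FBS, streptomycin and penicillin. Seeded at 4,000−12,000 cells per well, then exposed to compound for 72 h. Fixed with 10% trichloroacetic acid, stained with 0.04% SRB, dye taken up in 10 mM Tris base, absorbance read at 515 nm. IC50 is 50% reduction versus untreated cells, from at least three independent experiments run in duplicate.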

[1] = Antiproliferative activity against human KBVIN cells incubated for 72 hrs by SRB assay; method in brief: as §1
A549 = experiment: Antiproliferative activity against human A549 cells incubated for 72 hrs by SRB assay; details: A549, 72 h
MDA-MB-231 = experiment: Antiproliferative activity against human MDA-MB-231 cells incubated for 72 hrs by SRB assay; details: MDA-MB-231, 72 h

IC50 (KB) [µM]	IC50 (MCF7) [µM]	IC50 (A549) [µM]	IC50 (MDA-MB-231) [µM]	Compound	IC50 [1] [µM]
4.9	5.2	4.8	5.1	C=CC(=C)CC[C@]1(C)[C@H](C)C[C@H](OC(=O)/C=C\C=C/CCCCC)[C@@]23C(=C[C@@H](O)C[C@@H]12)[C@@H](OC(C)=O)O[C@H]3OC(C)=O	4.8
4.5	5.4	5.3	5.4	C=CC(=C)CC[C@]1(C)[C@H](C)C[C@H](OC(=O)CCCCCCCCC)[C@@]23C(=C[C@@H](O)C[C@@H]12)[C@@H](OC(C)=O)O[C@H]3OC(C)=O	4.8
4.8	4.8	4.6	4.8	C=CC(=C)CC[C@]1(C)[C@H](C)C[C@H](OC(=O)/C=C\C=C/CCCCC)[C@@]23C(=C[C@H](O)C[C@@H]12)[C@@H](OC(C)=O)O[C@H]3OC(C)=O	4.9
5.9	8.3	> 10	> 10	C=CC(=C)CC[C@]1(C)[C@H](C)C[C@H](OC(=O)CCCCCCCCC)[C@@]23C(=CC(=O)C[C@@H]12)[C@@H](OC(C)=O)O[C@H]3OC(C)=O	9.8
5	4.9	4.7	5.1	C=CC(=C)CC[C@]1(C)[C@H](C)C[C@H](OC(=O)CCCCCCC)[C@@]23C(=C[C@H](O)C[C@@H]12)[C@@H](OC(C)=O)O[C@H]3OC(C)=O	4.9
5	5	4.7	5.2	C=CC(=C)CC[C@]1(C)[C@H](C)C[C@H](OC(=O)CCCCCCCCC)[C@@]23C(=C[C@H](O)C[C@@H]12)[C@@H](OC(C)=O)O[C@H]3OC(C)=O	4.9
